From ChEMBL document CHEMBL4699629, “N-Hydroxyformamide LpxC inhibitors, their in vivo efficacy in a mouse Escherichia coli infection model, and their safety in a rat hemodynamic assay” (Bioorg Med Chem, 2020)
pIC50: −log10 of the molar value. ≈ marks a conversion by molar mass, not a printed value.

Key:
[1] = Displacement of fluorescent ligand from Escherichia coli LpxC measured after 30 mins by fluorescence anisotrophy assay
How it was run: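 Well mixes of 2 nM ligand C ± 12.5 nM E. coli LpxC; inhibitor two-fold dilutions 10 µM to […]; 30 min ambient, anisotropy 540/590 nm; % inhibition vs no-enzyme min; Hill fit for IC50; artifact correction at high concentrations.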

Escherichia coli [2] = test: Antibacterial activity against Escherichia coli ATCC 25922 assessed as bacterial growth inhibition by CLSI based broth microdilution method; format: functional
How it was run: (§1)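 CLSI broth microdilution determination of MIC.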

[3] = target: T1, UDP-3-O-acyl-N-acetylglucosamine deacetylase (Pseudomonas aeruginosa (strain ATCC 15692 / PAO1 / 1C / PRS 101 / LMG12228), UniProt P47205); test: Displacement of fluorescent ligand from Pseudomonas aeruginosa LpxC measured after 30 mins by fluorescence anisotrophy assay
T1 sequence (P47205 whole entry): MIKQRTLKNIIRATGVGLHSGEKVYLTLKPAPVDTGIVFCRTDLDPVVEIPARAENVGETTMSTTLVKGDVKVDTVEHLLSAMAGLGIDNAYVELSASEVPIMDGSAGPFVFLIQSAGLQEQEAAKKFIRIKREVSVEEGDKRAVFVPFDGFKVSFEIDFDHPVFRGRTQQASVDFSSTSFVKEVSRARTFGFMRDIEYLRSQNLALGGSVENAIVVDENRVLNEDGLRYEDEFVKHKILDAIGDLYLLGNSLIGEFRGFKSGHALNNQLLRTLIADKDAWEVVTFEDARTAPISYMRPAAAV

[4] = Solubility of the compound in 2.5% dextrose in sodium acetate buffer at pH 5; format: physicochemical
Klebsiella pneumoniae = test: Antibacterial activity against Klebsiella pneumoniae ATCC 700603 assessed as bacterial growth inhibition by CLSI based broth microdilution method; format: functional; how it was run: as §1
Pseudomonas aeruginosa = test: Antibacterial activity against Pseudomonas aeruginosa PAO1 assessed as bacterial growth inhibition by CLSI based broth microdilution method; format: functional; how it was run: as §1
[5] = AUC in mouse at 200 mg/kg, sc; format: ADME, organism-based; set-up: dose 200 mg/kg; conditions: in vivo
[6] = Observed clearance in mouse at 200 mg/kg, sc; format: ADME, organism-based; conditions: in vivo
Escherichia coli [7] = test: Antibacterial activity against Escherichia coli ARC6599 infected in cyclophosphamide-induced CD-1 mouse model of neutropenic thigh infection assessed as log10 reduction in CFU at 200 mg/kg, sc bid administered 2 hrs post-infection and measured after 24 hrs; format: functional
How it was run: (§2)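 Female CD-1 mice made neutropenic with cyclophosphamide IP, 150 mg/kg day -4 and 100 mg/kg day -1. Saline suspension from overnight plate, OD625 0.13, diluted; 100 µL i.m. into both rear thighs (actual 7.6×10^5 CFU/thigh). Dosing began 2 h post-infection, s.c. at 20 mL/kg in 5% DMSO plus 2.5% dextrose/20 mM acetate ([…]); 3 mice/group. Thighs harvested 26 h post-infection, homogenized in 2 mL saline, plated; mean and SD of log CFU.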

Escherichia coli [8] = test: Antibacterial activity against Escherichia coli ARC6599 infected in sc dosed cyclophosphamide-induced CD-1 mouse model of neutropenic thigh infection assessed as reduction in CFU administered 2 hrs post-infection and measured after 24 hrs; format: functional, organism-based; how it was run: as §2
[9] = Protein binding in rat plasma assessed as unbound fraction after 7 hrs by LC-MS/MS-based rapid equilibrium dialysis method; format: ADME, cell-free
How it was run: (§3)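 Rapid equilibrium dialysis: plasma spiked to 5 µM final, dialysed against PBS at 37 °C for 7 h with 400 rpm shaking; both chambers protein-precipitated with acetonitrile/0.1% formic acid containing carbutamide internal standard, quantified by LC-MS/MS. fu = buffer/sample peak area ratio; recovery accepted between 70 and 130%.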

[10] = Volume of distribution at steady state in Sprague-Dawley rat at 90 mg/kg, iv administered as single bolus dose by HPLC analysis; format: ADME, organism-based; conditions: in vivo, read-out: Vdss
How it was run: (§4)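 Fasted male Sprague-Dawley rats given one IV tail-vein slow-push bolus of compound formulated at 90 mg/mL in 2.5% dextrose/20 mM acetate pH 5, 1 mL/kg; saphenous blood at selected times into K2EDTA for plasma.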

[11] = Volume of distribution in mouse at 200 mg/kg, sc; format: ADME, organism-based; conditions: in vivo
[12] = Cmax in mouse at 200 mg/kg, sc; format: ADME, organism-based; set-up: route subcutaneous, dose 200 mg/kg; conditions: in vivo
[13] = Clearance in Sprague-Dawley rat at 90 mg/kg, iv administered as single bolus dose by HPLC analysis; format: ADME, organism-based; conditions: in vivo; how it was run: as §4
[14] = Ratio of fAUC in mouse at 200 mg/kg, sc to MIC for antibacterial activity against Escherichia coli ARC6599 infected in cyclophosphamide-induced CD-1 mouse model of neutropenic thigh infection; format: ADME, organism-based; conditions: in vivo
Acetylcholinesterase = Acetylcholinesterase (Homo sapiens, UniProt P22303); test: Inhibition of human AchE expressed in HEK293 cells using acetylthiocholine as substrate by Ellman's method
Chain of Acetylcholinesterase (P22303 whole entry): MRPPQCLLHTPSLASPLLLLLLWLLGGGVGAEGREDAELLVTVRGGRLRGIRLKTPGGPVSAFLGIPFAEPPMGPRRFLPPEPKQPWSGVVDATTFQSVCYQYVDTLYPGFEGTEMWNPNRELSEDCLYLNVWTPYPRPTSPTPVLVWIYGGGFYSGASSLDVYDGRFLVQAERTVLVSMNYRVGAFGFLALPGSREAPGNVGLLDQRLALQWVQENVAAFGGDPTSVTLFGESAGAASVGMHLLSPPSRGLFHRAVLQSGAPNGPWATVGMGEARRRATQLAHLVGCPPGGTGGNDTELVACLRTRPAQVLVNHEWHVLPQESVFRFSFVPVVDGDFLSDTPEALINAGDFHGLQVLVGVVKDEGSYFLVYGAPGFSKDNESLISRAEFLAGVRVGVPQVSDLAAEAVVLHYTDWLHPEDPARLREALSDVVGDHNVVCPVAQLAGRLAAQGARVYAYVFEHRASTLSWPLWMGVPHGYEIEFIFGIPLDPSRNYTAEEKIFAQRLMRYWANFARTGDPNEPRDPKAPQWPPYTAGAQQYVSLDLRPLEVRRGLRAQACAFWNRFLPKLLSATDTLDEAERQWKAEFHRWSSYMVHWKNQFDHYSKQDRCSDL
How it was run: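 Purified recombinant enzyme in 0.1 M sodium phosphate pH 7.4 with 0.01% Triton X-100. Two-fold inhibitor dilutions from 300 µM to 0.29 µM plus zero, each held at 3% DMSO. Acetylthiocholine and Ellman's reagent added as a solution of 1.2 mM each; reaction started with 0.006 U/mL enzyme solution. A412 read every minute for 1 h, with a no-enzyme blank subtracted. Initial slopes give % inhibition; IC50 from a Hill-equation fit.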

[15] = Protein binding in mouse plasma assessed as unbound fraction after 7 hrs by LC-MS/MS-based rapid equilibrium dialysis method; format: ADME, cell-free; how it was run: as §3
Escherichia coli [16] = test: Antibacterial activity against Escherichia coli ARC6599 infected in cyclophosphamide-induced CD-1 mouse model of neutropenic thigh infection assessed as log10 reduction in CFU at 200 mg/kg, sc qd administered 2 hrs post-infection and measured after 24 hrs; format: functional; how it was run: as §2
[17] = Chemical stability of the compound; format: physicochemical

Compound | pIC50 [1] | MIC (Escherichia coli [2]) | pIC50 [3] | also measured
O=CN(O)CCCc1ccc(C#Cc2ccc(CN3CCOCC3)cc2)cc1 | 7.68 | 32 µg/mL (≈ 84.6 µM) | 7.20 | 
O=CN(O)CCN1C(=O)Cc2cc(C#Cc3ccc(CN4CCOCC4)cc3)ccc21 | 7.60 | 4 µg/mL (≈ 9.54 µM) | 6.77 | 
O=CN(O)CCn1ccc2nc(C#Cc3ccc(CN4CCOCC4)cc3)ccc21 | 6.77 | 32 µg/mL (≈ 79.1 µM) | 6.00 | 
CS[C@@H](Cn1nnc2cc(C#Cc3ccc(CN4CC5(C4)C[S+]([O-])C5)cc3)ccc21)N(O)C=O.O=C(O)C(F)(F)F |  |  |  | solubility [4]: > 200 mg/mL
C[C@@H](O)[C@H](NC(=O)c1ccc(C#Cc2ccc(CN3CCOCC3)cc2)cc1)C(=O)NO | > 8.00 | 0.13 µg/mL (≈ 0.297 µM) |  | MIC (Klebsiella pneumoniae): 2 µg/mL (≈ 4.57 µM); MIC (Pseudomonas aeruginosa): 1 µg/mL (≈ 2.29 µM)
O=CN(O)CCn1ccc2cc(C#Cc3ccc(CN4CCOCC4)cc3)ncc21 | 6.13 | 64 µg/mL (≈ 158 µM) | 6.00 | 
CS[C@@H](Cn1nnc2cc(C#Cc3ccc(CN4CCOCC4)cc3)ccc21)N(O)C=O | > 8.00 | 0.13 µg/mL (≈ 0.288 µM) | > 9.00 | AUC [5]: 34800 ng·h/mL; CL [6]: 80 mL/min/kg; Activity (Escherichia coli [7]): >3.2 log10CFU; Activity (Escherichia coli [8]): Dose-dependent effect; fraction unbound at 7 h [9]: 0.03; MIC (Klebsiella pneumoniae): 4 µg/mL (≈ 8.86 µM); Vd [10]: 0.58 L/kg; Vd [11]: 10.1 L/kg; Cmax [12]: 21500 ng/mL; MIC (Pseudomonas aeruginosa): 4 µg/mL (≈ 8.86 µM); clearance [13]: 33.3 mL/min/kg; fAUC/MIC [14]: 104; pIC50 (Acetylcholinesterase): 5.46; fraction unbound at 7 h [15]: 0.09; Activity (Escherichia coli [16]): 2 log10CFU
CS[C@H](Cn1nnc2cc(C#Cc3ccc(CN4CCOCC4)cc3)ccc21)N(O)C=O | 7.39 | 4 µg/mL (≈ 8.86 µM) | 7.68 | 
O=CN(O)CCn1nnc2cc(C#Cc3ccc(CN4CCOCC4)cc3)ccc21 | 7.70 | 4 µg/mL (≈ 9.87 µM) | 7.36 | 
O=CN(O)CCc1nnn2cc(C#Cc3ccc(CN4CCOCC4)cc3)ccc12 | 7.82 | 4 µg/mL (≈ 9.87 µM) | 7.43 | 
O=CN(O)CCc1nnc2cc(C#Cc3ccc(CN4CCOCC4)cc3)ccn12 | 7.27 | 16 µg/mL (≈ 39.5 µM) | 6.55 | 
O=CN(O)CCn1ncc2cc(C#Cc3ccc(CN4CCOCC4)cc3)ccc21 | 7.55 | 4 µg/mL (≈ 9.89 µM) | 7.19 | 
CC(Cn1nnc2cc(C#Cc3ccc(CN4CCOCC4)cc3)ccc21)N(O)C=O (stereo not drawn) |  | 2 µg/mL (≈ 4.77 µM) | 7.85 | 
CCC(Cc1n[nH]c2cc(C#Cc3ccc(CN4CCOCC4)cc3)ccc12)N(O)C=O (stereo not drawn) | 7.72 | 4 µg/mL (≈ 9.25 µM) | 8.00 | MIC (Klebsiella pneumoniae): > 64 µg/mL; MIC (Pseudomonas aeruginosa): > 64 µg/mL
O=CN(O)CCn1cnc2cc(C#Cc3ccc(CN4CCOCC4)cc3)ccc21 | 7.09 | 16 µg/mL (≈ 39.6 µM) | 5.96 | 
O=C(CNC(=O)c1ccc(C#Cc2ccc(CN3CCOCC3)cc2)cc1)NO | 7.68 | 16 µg/mL (≈ 40.7 µM) | 7.20 | MIC (Klebsiella pneumoniae): > 64 µg/mL; MIC (Pseudomonas aeruginosa): 64 µg/mL (≈ 163 µM)

The next lines start with results.

pIC50 [1] | MIC (Escherichia coli [2]) | pIC50 [3] | Compound | also measured
7.66 | 2 µg/mL (≈ 4.45 µM) | 7.39 | CCOC(Cn1nnc2cc(C#Cc3ccc(CN4CCOCC4)cc3)ccc21)N(O)C=O (stereo not drawn) | Stabilty [17]: Unstable
> 8.00 | 0.25 µg/mL (≈ 0.574 µM) | 8.14 | COC(Cn1nnc2cc(C#Cc3ccc(CN4CCOCC4)cc3)ccc21)N(O)C=O (stereo not drawn) | Stabilty [17]: Unstable
7.38 | 2 µg/mL (≈ 4.59 µM) | 7.21 | O=CN(O)C(CO)Cn1nnc2cc(C#Cc3ccc(CN4CCOCC4)cc3)ccc21 (stereo not drawn) | 
> 8.00 | 1 µg/mL | 8.60 | CC[C@@H]([C@@H](CC(C)O)c1n[nH]c2cc(C#Cc3ccc(CN4CCOCC4)cc3)ccc12)N(O)C=O (mixture of isomers) | MIC (Klebsiella pneumoniae): 32 µg/mL; MIC (Pseudomonas aeruginosa): 16 µg/mL
> 8.00 | 0.25 µg/mL (≈ 0.554 µM) | 8.89 | CSC(Cn1nnc2cc(C#Cc3ccc(CN4CCOCC4)cc3)ccc21)N(O)C=O (stereo not drawn) | 
8.00 | 2 µg/mL (≈ 4.96 µM) | 7.35 | O=CN(O)CCn1ccc2cc(C#Cc3ccc(CN4CCOCC4)cc3)ccc21 | 
> 8.00 | 1 µg/mL (≈ 2.31 µM) | 8.62 | CCC(Cn1nnc2cc(C#Cc3ccc(CN4CCOCC4)cc3)ccc21)N(O)C=O (stereo not drawn) | 
> 8.00 | 0.5 µg/mL (≈ 1.07 µM) | 8.27 | CCSC(Cn1nnc2cc(C#Cc3ccc(CN4CCOCC4)cc3)ccc21)N(O)C=O (stereo not drawn) | 
